Measurements taken from ChEMBL document CHEMBL4043163, “Methyl propiolate and 3-butynone: Starting points for synthesis of amphiphilic 1,2,3-triazole peptidomimetics for antimicrobial evaluation” (Bioorg Med Chem, 2017).
Active and inactive are the calls of the source. The calls are words filed in the database; no cut-off is given here.

How the values were obtained:
Enterococcus faecalis [1] = experiment: Antimicrobial activity against Enterococcus faecalis ATCC 29212 assessed as growth inhibition incubated overnight at 37degC by visual and photometry based method; assay type: functional
Staphylococcus aureus [2] = experiment: Antimicrobial activity against Staphylococcus aureus ATCC 25923 assessed as growth inhibition incubated overnight at 37degC by visual and photometry based method; assay type: functional
Streptococcus agalactiae = experiment: Antimicrobial activity against Streptococcus agalactiae ATCC 12386 assessed as growth inhibition incubated overnight at 37degC by visual and photometry based method; assay type: functional
Escherichia coli [3] = experiment: Antimicrobial activity against Escherichia coli ATCC 25922 assessed as growth inhibition incubated overnight at 37degC by visual and photometry based method; assay type: functional
Pseudomonas aeruginosa [4] = experiment: Antimicrobial activity against Pseudomonas aeruginosa ATCC 27853 assessed as growth inhibition incubated overnight at 37degC by visual and photometry based method; assay type: functional
HepG2 = experiment: Cytotoxicity against human HepG2 cells incubated for 24 hrs by CellTiter 96 aqueous one solution reagent based assay; assay type: cell-based; conditions: HepG2, 24 h
How it was run: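 HepG2 seeded 20,000 cells/well overnight, then exposed 24 h to a concentration range in serum-free MEM Earle's (gentamycin, NEAA, pyruvate, alanyl-glutamine); MTS reagent 1 h, absorbance 485 nm; % survival versus medium and Triton X-100 controls; EC50 from four-parameter normalized nonlinear regression.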

[5] = Selectivity index, ratio of EC50 for human HepG2 cells to MIC for Streptococcus agalactiae ATCC 12386; assay type: toxicity; conditions: read-out: Selectivity Index
How it was run: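 Selectivity index computed as HepG2 EC50 (24 h MTS assay) divided by S. agalactiae MIC.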

[6] = system: Staphylococcus epidermidis; experiment: Inhibition of biofilm formation of Staphylococcus epidermidis incubated overnight at 37degC by crystal violet based assay; assay type: functional
Escherichia coli [7] = experiment: Antimicrobial activity against Escherichia coli ATCC 25922 assessed as growth inhibition =<64 ug/ml incubated overnight at 37degC by visual and photometry based method; assay type: functional
Pseudomonas aeruginosa [8] = experiment: Antimicrobial activity against Pseudomonas aeruginosa ATCC 27853 assessed as growth inhibition =<64 ug/ml incubated overnight at 37degC by visual and photometry based method; assay type: functional
Enterococcus faecalis [9] = experiment: Antimicrobial activity against Enterococcus faecalis ATCC 29212 assessed as growth inhibition at =<64 ug/ml incubated overnight at 37degC by visual and photometry based method; assay type: functional
[10] = system: Staphylococcus epidermidis; experiment: Inhibition of biofilm formation of Staphylococcus epidermidis at =<64 ug/ml incubated overnight at 37degC by crystal violet based assay; assay type: functional
Staphylococcus aureus [11] = experiment: Antimicrobial activity against Staphylococcus aureus ATCC 25923 assessed as growth inhibition =<64 ug/ml incubated overnight at 37degC by visual and photometry based method; assay type: functional

Compound | MIC (Enterococcus faecalis [1]) | MIC (Staphylococcus aureus [2]) | MIC (Streptococcus agalactiae) | MIC (Escherichia coli [3]) | MIC (Pseudomonas aeruginosa [4]) | EC50 (HepG2) [µg/mL] | selectivity ratio [5] | MIC [6] [µg/mL] | growth inhibition (GI) (Escherichia coli [7]) | growth inhibition (GI) (Pseudomonas aeruginosa [8]) | growth inhibition (GI) (Enterococcus faecalis [9]) | inhibition [10] | growth inhibition (GI) (Staphylococcus aureus [11])
CCCCCCCOc1ccc(-n2cc(C(=O)NCCNC(=N)N)nn2)cc1.Cl | 16 µg/mL | 4 µg/mL | 8 µg/mL | 8 µg/mL | 8 µg/mL | 23.8 | 2.97 | 4 | – | – | – | – | –
N=C(N)NCCNC(=O)c1cn(C23CC4CC(CC(C4)C2)C3)nn1 | inactive | inactive | inactive | inactive | inactive | – | – | – | – | – | – | – | –
CC(C)(C)c1cc(COc2ccc(-n3cc(C(=O)NCCNC(=N)N)nn3)cc2)cc(C(C)(C)C)c1.Cl | 16 µg/mL | 8 µg/mL | 4 µg/mL | – | – | 16.2 | 4.04 | 2 | inactive | inactive | – | – | –
CC(C)(C)c1cc(Cn2cc(C(=O)N3CCNCC3)nn2)cc(C(C)(C)C)c1.Cl | – | 64 µg/mL | 64 µg/mL | 64 µg/mL | – | – | – | – | – | inactive | inactive | – | –
CC(C)(C)c1cc(Cn2cc(C(=O)NCCN)nn2)cc(C(C)(C)C)c1.Cl | – | 64 µg/mL | 64 µg/mL | 32 µg/mL | 64 µg/mL | – | – | – | – | – | inactive | – | –
CC(C)(C)c1ccc(Cn2cc(C(=O)NCCN)nn2)cc1 | inactive | inactive | inactive | inactive | inactive | – | – | – | – | – | – | – | –
N=C(N)N1CCN(C(=O)c2cn(C34CC5CC(CC(C5)C3)C4)nn2)CC1 | inactive | inactive | inactive | inactive | inactive | – | – | – | – | – | – | – | –
CC(C)(C)c1ccc(Cn2cc(C(=O)N3CCNCC3)nn2)cc1 | inactive | inactive | inactive | inactive | inactive | – | – | – | – | – | – | – | –
CCCCCCCn1cc(C(=O)NCCNC(=N)N)nn1 | inactive | inactive | inactive | inactive | inactive | – | – | – | – | – | – | – | –
CC(C)(C)c1cc(-n2cc(C(=O)NCCN)nn2)cc(C(C)(C)C)c1.Cl | 32 µg/mL | 16 µg/mL | 16 µg/mL | 16 µg/mL | 32 µg/mL | 8 | 0.5 | – | – | – | – | inactive | –
C/C(=N\NC(=N)N)c1cn(-c2cc(C(C)(C)C)cc(C(C)(C)C)c2)nn1.O=C(O)C(F)(F)F | 4 µg/mL | 4 µg/mL | 2 µg/mL | 4 µg/mL | 16 µg/mL | 2.6 | 1.32 | 4 | – | – | – | – | –
CN1CCN(C(=O)c2cn(Cc3ccc(C(C)(C)C)cc3)nn2)CC1 | inactive | inactive | inactive | inactive | inactive | – | – | – | – | – | – | – | –
CCCCCCCn1cc(C(=O)N2CCN(C(=N)N)CC2)nn1 | inactive | inactive | inactive | inactive | inactive | – | – | – | – | – | – | – | –
CN1CCN(C(=O)c2cn(C34CC5CC(CC(C5)C3)C4)nn2)CC1 | inactive | inactive | inactive | inactive | inactive | – | – | – | – | – | – | – | –
CCCCCCCn1cc(C(=O)N2CCNCC2)nn1 | inactive | inactive | inactive | inactive | inactive | – | – | – | – | – | – | – | –
CC(C)(C)c1cc(Cn2cc(C(=O)N3CCN(C(=N)N)CC3)nn2)cc(C(C)(C)C)c1.Cl | – | 64 µg/mL | 32 µg/mL | – | 64 µg/mL | – | – | – | inactive | – | inactive | – | –
CC(C)(C)c1ccc(Cn2cc(C(=O)NCCNC(=N)N)nn2)cc1 | inactive | inactive | inactive | inactive | inactive | – | – | – | – | – | – | – | –
O=C(c1cn(C23CC4CC(CC(C4)C2)C3)nn1)N1CCNCC1 | inactive | inactive | inactive | inactive | inactive | – | – | – | – | – | – | – | –
CCCCCCCOc1ccc(-n2cc(/C(C)=N/NC(=N)N)nn2)cc1.O=C(O)C(F)(F)F | 32 µg/mL | – | 8 µg/mL | 16 µg/mL | 64 µg/mL | 2 | 0.25 | 8 | – | – | – | – | inactive
CN1CCN(C(=O)c2cn(Cc3cc(C(C)(C)C)cc(C(C)(C)C)c3)nn2)CC1 | inactive | inactive | inactive | inactive | inactive | – | – | – | – | – | – | – | –
CC(C)(C)c1cc(Cn2cc(C(=O)NCCNC(=N)N)nn2)cc(C(C)(C)C)c1.Cl | 64 µg/mL | 32 µg/mL | 16 µg/mL | 64 µg/mL | 32 µg/mL | – | – | – | – | – | – | – | –
C/C(=N\NC(=N)N)c1cn(Cc2cc(C(C)(C)C)cc(C(C)(C)C)c2)nn1.Cl | 8 µg/mL | 4 µg/mL | 4 µg/mL | 8 µg/mL | 8 µg/mL | 2.3 | 0.57 | 4 | – | – | – | – | –
CC(C)(C)c1cc(COc2ccc(-n3cc(C(=O)NCCN)nn3)cc2)cc(C(C)(C)C)c1.Cl | 8 µg/mL | – | 2 µg/mL | – | 16 µg/mL | 2.9 | 1.44 | 8 | inactive | – | – | – | inactive
NCCNC(=O)c1cn(C23CC4CC(CC(C4)C2)C3)nn1 | inactive | inactive | inactive | inactive | inactive | – | – | – | – | – | – | – | –
CC(C)(C)c1cc(-n2cc(C(=O)NCCNC(=N)N)nn2)cc(C(C)(C)C)c1.Cl | 16 µg/mL | 8 µg/mL | 8 µg/mL | 16 µg/mL | 16 µg/mL | 31.3 | 3.91 | 4 | – | – | – | – | –
C/C(=N\NC(=N)N)c1cn(-c2ccc(OCc3cc(C(C)(C)C)cc(C(C)(C)C)c3)cc2)nn1.Cl | 64 µg/mL | – | 0.5 µg/mL | – | – | 1.9 | 3.86 | 4 | inactive | inactive | – | – | inactive
CCCCCCCn1cc(C(=O)NCCN)nn1 | inactive | inactive | inactive | inactive | inactive | – | – | – | – | – | – | – | –
CCCCCCCOc1ccc(-n2cc(C(=O)NCCN)nn2)cc1.Cl | – | 4 µg/mL | 8 µg/mL | – | 16 µg/mL | 3.5 | 0.44 | 4 | inactive | – | inactive | – | –
GENTAMICIN | 10 µg/mL | 0.13 µg/mL | 4 µg/mL | – | – | – | – | – | – | – | – | – | –
CCCCCCCn1cc(C(=O)N2CCN(C)CC2)nn1 | inactive | inactive | inactive | inactive | inactive | – | – | – | – | – | – | – | –
